Bioassay records as filed in PubChem BioAssay.
DNMT1 block: inhibitors of human DNMT1 | P26358 | DNMT1 molecular beacon, Hinp1I cleavage, fluorescence | inhibition (reported as % activation of signal), % at 10 µM | hit rate 0.83% among 360,000 | AID 588458; in the data active = inhibition above about 50%
LMPTP block: blocks human LMPTP phosphatase; P24666; recombinant LMPTP-A, OMFP fluorogenic substrate, fluorescence intensity; inhibition, % at 20 µM; hit rate 0.22% among 360,000; AID 651560;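 active = compounds that cut the enzyme signal by at least half of the control window in the single-dose screen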;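 also: plate controls were DMSO wells with enzyme plus substrate for no effect and substrate without enzyme for full effect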
Target sequence (P24666 whole entry, looked up): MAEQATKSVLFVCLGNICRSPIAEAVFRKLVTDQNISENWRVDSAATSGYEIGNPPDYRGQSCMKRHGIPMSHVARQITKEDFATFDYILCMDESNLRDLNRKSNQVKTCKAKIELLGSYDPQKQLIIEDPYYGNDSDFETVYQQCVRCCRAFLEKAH
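Test system: LMPTP-A phosphatase enzyme. Amount: LMPTP-A at 0.625 nM final in the reaction. Reagent: OMFP substrate, 400 µM final. Times: 50 min at room temperature. Signal: endpoint fluorescence intensity from OMFP dephosphorylation. Read-out basis: % inhibition. Benchmarks: no-enzyme and uninhibited controls.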
NadD block: inhibitors of Staphylococcus aureus NadD | AID 602399 | purified NadD enzyme, colorimetric absorbance read-out | inhibition, % at 20 µM | hit rate 0.78% among 360,000; in the data active = inhibition above about 26%
STEP block: blocks human striatal-enriched tyrosine phosphatase; P54829; recombinant STEP, OMFP fluorogenic substrate, fluorescence; inhibition, % at 20 µM; hit rate 0.25% among 360,000; AID 588621;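 active = inhibition at 20 µM, scaled per plate between control wells, above about 37%, limit read from the data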;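 also: 0% = DMSO with enzyme and substrate and 100% = substrate only without enzyme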
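Measure: Control-normalized % inhibition with plate pattern correction | Test system: STEP phosphatase, cell-free reaction | Medium: pH 6.0 Bis-Tris with DTT and Tween 20 | Technique: Fluorescence, 480/540 nm | Times: Reaction 20 min, ambient temperature | Doses: Single compound dose of 20 µM, 1% DMSO final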
SUMO1 PPI mod: alters human SUMO1 binding to SIM partners; P63165; SUMO1 binding to a labelled peptide, TR-FRET, 1 h; inhibition, % at 20 µM; hit rate 0.33% among 360,000; AID 602429; in the data active = inhibition above about 37%
Target sequence (P63165 whole entry, looked up): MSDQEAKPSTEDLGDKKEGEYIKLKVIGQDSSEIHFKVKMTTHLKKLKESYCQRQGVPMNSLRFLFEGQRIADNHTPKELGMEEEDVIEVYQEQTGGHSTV
Scp-1 inhibitor: blocks human Scp-1 phosphatase activity | Q9GZU7 | Recombinant Scp1, phosphopeptide, malachite green phosphate absorbance | inhibition, % at 20 µM | hit rate 0.88% among 340,000 | AID 493091;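 active = inhibition above about 50% at 20 µM, limit read from the data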;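 also: plate controls were DMSO wells with enzyme for no effect and wells lacking enzyme for full effect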
Target sequence (Q9GZU7 76-261 limits assumed): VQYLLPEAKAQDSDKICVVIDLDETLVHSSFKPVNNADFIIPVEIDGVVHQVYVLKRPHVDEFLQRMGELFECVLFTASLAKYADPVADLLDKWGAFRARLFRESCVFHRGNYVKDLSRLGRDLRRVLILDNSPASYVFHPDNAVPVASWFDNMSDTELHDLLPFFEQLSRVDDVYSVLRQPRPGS
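Test system: SCP-1 phosphatase catalytic domain, residues 76-261; measured by: colorimetric phosphate reagent with accelerator and stabiliser, absorbance at 630 nm; timing: enzyme reaction 45 min at room temperature, colour 5 min, stabilisation 30 min; also added: Phosphorylated 17-residue peptide substrate; compound dosing: one concentration, 20 µM, with 1.0% DMSO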
* marks the source's active call; other numbers are inactive results; · = no result given. Most compounds without a hit are left out; they make up all but 2.4% or so of the library.

SMILES | DNMT1 block | LMPTP block | NadD block | STEP block | SUMO1 PPI mod | Scp-1 inhibitor
CCCSc1nc2c(c(=O)[nH]c(=O)n2C)n1Cc1ccccc1 | -3 | -2 | 1 | 0 | 6 | 6
O=C(O)COn1c(-c2ccccc2)nc2ccc(Cl)cc21 | 2 | -1 | -4 | 0 | 4 | -10
O=C(O)CCCN1C(=O)/C(=C/C=C/c2ccco2)SC1=S | 87* | 35 | 1 | 54* | 103* | 97*
COc1ccc(C2NCCc3c2[nH]c2ccccc32)cc1CN1CCc2cc(OC)c(OC)cc2C1C (stereo not given) | 32 | 52* | 24 | -2 | -48 | 4
O=C(NCC1CCCO1)c1cc(-c2ccc(F)cc2)no1 (stereo not given) | -2 | 0 | 3 | 0 | 6 | -5
CCOc1ccc(S(=O)(=O)N2CCN(c3ccccc3OC)CC2)c2cccnc12 | 2 | 0 | 4 | 4 | -2 | 5
CCCOc1ccc(NC(=O)C2CC(=O)N/C(=N/N=C(C)/C=C/c3ccc(N(C)C)cc3)S2)cc1 (stereo not given) | -24 | 1 | 56* | 1 | -7 | -4
Cc1cc2nc(-c3ccc(SCc4ccc(C(=O)O)cc4)nc3)[nH]c2cc1C | -1 | 68* | 20 | 92* | 21 | 79*
CCOC(=O)c1sc(NC(=O)CSc2nnc(-c3ccco3)n2CC)c(C(=O)OCC)c1C | 3 | 5 | 17 | 4 | 2 | 22
O=C(COc1ccccc1[N+](=O)[O-])N/N=C/C=C/c1ccco1 | 2 | 1 | 7 | 2 | -14 | -7
CCn1cc(C(=O)O)c(=O)c2cc(F)c(N3CCN(C(=S)NC(=O)c4ccc(F)c(F)c4)CC3)cc21 | 9 | 52* | 2 | 2 | 16 | 6
Cc1c(NC(=O)C(C)OC(=O)/C=C/c2ccc3c(c2)OCO3)c(=O)n(-c2ccccc2)n1C (stereo not given) | -1 | 0 | -4 | 3 | -11 | -9
O=C(c1ccccc1)N1CCC(c2nc3c(nnn3Cc3ccco3)c(=O)[nH]2)CC1 | 6 | -1 | 0 | 1 | 53* | 3
O=C(O)CC(C(=O)O)N1C(=O)/C(=C/C=C/c2ccco2)SC1=S (stereo not given) | 79* | 66* | -2 | 89* | 112* | 88*
Cc1ccc(S(=O)(=O)C=CS(=O)(=O)c2ccc(C)cc2)cc1 | 7 | -1 | 3 | 0 | 4 | ·
Cc1ccc(S(=O)(=O)N2[C@@H](c3ccc(Br)cc3)C(C(=O)O)=CC[C@H]2c2ccc(Cl)c(Cl)c2)cc1 | 6 | 2 | 13 | 1 | 40* | -14
Cc1ccc([N+](=O)[O-])cc1N=Nc1c(-c2ccc([N+](=O)[O-])cc2)[nH]n(C(N)=S)c1=O | 21 | 27 | 53* | 9 | 18 | 63*
O=C(CN1C(=O)C(=O)N(Cc2ccco2)C1=O)Nc1ccc(F)c(F)c1F | 11 | 0 | 6 | -1 | -2 | 1
CN(C)c1ccc(/C=C(/NC(=O)c2ccccc2)C(=O)N/N=C/c2ccc([N+](=O)[O-])c(O)c2)cc1 | 1 | 0 | 41* | 2 | -3 | 36
O=S(=O)(Nc1cc2nc3ccccc3nc2n1Cc1ccccc1)c1ccc(Cl)cc1 | 89* | 38 | 24 | -13 | 51* | -14
CCCCCCn1nc(C(=O)Nc2nc3c(s2)CCCC3)c2ccccc2c1=O | 5 | 2 | 0 | -1 | 1 | 4
CC1CCC(NC(=O)CN2CCN(S(=O)(=O)c3ccc(Br)s3)CC2)CC1 (stereo not given) | 0 | 5 | -1 | -1 | -1 | ·
O=C(O)C(Cc1ccccc1)N1C(=O)/C(=C/C=C/c2ccco2)SC1=S (stereo not given) | 97* | 64* | 27 | 83* | 115* | 84*
CCOC(=O)c1c(C)oc2cc(Br)c(O)c(Br)c12 | -1 | -1 | 6 | -1 | 45* | -8
CCc1nnc(NC(=O)CSc2sc3c(O)cc(=O)[nH]c3c2C#N)s1 | 83* | 32 | 8 | 33 | 40* | 95*
O=C(OCCNc1nc(-c2ccccc2)nc2ccccc12)c1ccncc1 | -6 | 62* | 3 | -2 | 2 | -1
C=CCN1C(=O)C(O)(CC(=O)c2ccc(-n3cccc3)cc2)c2ccccc21 (stereo not given) | -6 | 0 | 27* | 2 | -2 | -2
Cn1c(SCc2ccc([N+](=O)[O-])cc2)nnc1-c1cccnc1 | 0 | -1 | -1 | -2 | -5 | 2
